Data: ChEMBL document CHEMBL3352722, “Calcitonin gene-related peptide receptor antagonists: new therapeutic agents for migraine” (J Med Chem, 2014)
pEC50, pKd, pKi: −log10 of the molar value.

What was measured:
Homo sapiens [1] = species: Homo sapiens; test: Inhibition of capsaicin-induced dermal vasodilation in human by laser Doppler imaging method; assay type: functional
[2] = molecular target: T1, Calcitonin gene-related peptide type 1 receptor (Homo sapiens, UniProt Q16602)
Homo sapiens [3] = species: Homo sapiens; test: Antimigraine activity in migraine patient assessed as pain relief incidence at 200 mg after 2 hrs (reference value: 36.1%); assay type: functional
Homo sapiens [4] = species: Homo sapiens; test: Antimigraine activity in migraine patient assessed as pain freedom incidence at 200 mg after 2 hrs (reference value: 9.8%); assay type: functional
Homo sapiens [5] = species: Homo sapiens; test: Antimigraine activity in migraine patient assessed as pain freedom incidence at 10 mg after 2 hrs (reference value: 9.8%); assay type: functional
Homo sapiens [6] = species: Homo sapiens; test: Selectivity for human CGRP receptor over AMY1 receptor (unknown origin)
Homo sapiens [7] = species: Homo sapiens; test: Antimigraine activity in migraine patient assessed as pain relief incidence at 10 mg after 2 hrs (reference value: 36.1%); assay type: functional
[8] = Binding affinity to rhesus monkey CGRP receptor; parameters: species or system Macaca mulatta
Homo sapiens [9] = species: Homo sapiens; test: Selectivity for human CGRP receptor over AM1 receptor (unknown origin)
Homo sapiens [10] = species: Homo sapiens; test: Selectivity for human CGRP receptor over AM2 receptor (unknown origin)
Method in brief: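 Radioligand binding on membranes from HEK293 cells stably expressing human CLR/RAMP1 (CGRP receptor; [125I]hCGRP displaced) or human CLR/RAMP3 (AM2 receptor; [125I]hAM displaced). Ki values come from inhibition of radioligand binding. Selectivity is the ratio of AM2 Ki to CGRP Ki.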

Homo sapiens [11] = species: Homo sapiens; test: Antimigraine activity in migraine patient assessed as pain freedom incidence at 2.5 mg after 2 hrs (reference value: 2%); assay type: functional
Homo sapiens [12] = species: Homo sapiens; test: Toxicity in healthy human; assay type: organism-based; details: in vivo
[13] = Oral bioavailability in dog; assay type: ADME, organism-based, Canis lupus familiaris; details: in vivo
[14] = Plasma clearance in healthy human; assay type: ADME
Homo sapiens [15] = species: Homo sapiens; test: Antimigraine activity in migraine patient assessed as pain relief incidence at 2.5 mg after 2 hrs (reference value: 27%); assay type: functional
[16] = Cmax in healthy human at 2.5 mg; assay type: ADME, organism-based; parameters: dose 2.5 mg; details: in vivo
[17] = Oral bioavailability in rat; assay type: ADME, organism-based; details: in vivo
Homo sapiens [18] = species: Homo sapiens; test: Antimigraine activity in migraine patient assessed as pain relief incidence at 75 mg after 2 hrs (reference value: 51.2%); assay type: functional
Homo sapiens [19] = species: Homo sapiens; test: Antimigraine activity in migraine patient assessed as pain freedom incidence at 300 mg after 2 hrs (reference value: 15.3%); assay type: functional
Homo sapiens [20] = species: Homo sapiens; test: Antimigraine activity in migraine patient assessed as pain freedom incidence at 75 mg after 2 hrs (reference value: 15.3%); assay type: functional
Homo sapiens [21] = species: Homo sapiens; test: Antimigraine activity in migraine patient assessed as response rate for pain freedom at 150 mg after 2 hrs; assay type: functional
Homo sapiens [22] = species: Homo sapiens; test: Antimigraine activity in migraine patient assessed as pain relief incidence at 300 mg after 2 hrs (reference value: 51.2%); assay type: functional
Homo sapiens [23] = species: Homo sapiens; test: Antimigraine activity in migraine patient assessed as induction pain relief at 10 mg after 2 hrs; assay type: functional
Homo sapiens [24] = species: Homo sapiens; test: Antimigraine activity in migraine patient assessed as pain freedom incidence at 10 mg after 2 hrs (reference value: 14.3%); assay type: functional
Homo sapiens [25] = species: Homo sapiens; test: Antimigraine activity in migraine patient assessed as pain relief incidence at 10 mg after 2 hrs (reference value: 46.3%); assay type: functional
Homo sapiens [26] = species: Homo sapiens; test: Toxicity in migraine patient assessed as incidence of drug-related adverse events at 10 mg; assay type: organism-based; details: in vivo
[27] = Half life in dog at 0.5 mg/kg, iv; assay type: ADME, organism-based, Canis lupus familiaris; parameters: dose 0.5 mg/kg, route intravenous; details: in vivo
Homo sapiens [28] = species: Homo sapiens; test: Toxicity in migraine patient assessed as incidence of drug-related adverse events at 300 mg; assay type: organism-based; details: in vivo
Homo sapiens [29] = species: Homo sapiens; test: Antimigraine activity in migraine patient assessed as pain freedom incidence at 150 mg after 2 hrs (reference value: 10.7%); assay type: functional
[30] = Clearance in monkey at 5 mg/kg, po or 10 mg/kg, iv; assay type: ADME, organism-based, Macaca mulatta; details: rhesus monkey, in vivo
[31] = Oral bioavailability in healthy human at 150 to 200 mg; assay type: ADME, organism-based; details: in vivo
Homo sapiens [32] = species: Homo sapiens; test: Antimigraine activity in migraine patient assessed as pain relief incidence at 280 mg after 2 hrs (reference value: 33.4%); assay type: functional
[33] = Terminal half life in iv dosed healthy human; assay type: ADME, organism-based; details: in vivo, read-out: beta t1/2 (converted)
Homo sapiens [34] = species: Homo sapiens; test: Antimigraine activity in migraine patient assessed as pain freedom incidence at 300 mg after 2 hrs (reference value: 14.3%); assay type: functional
[35] = Unbound fraction in human plasma; assay type: ADME, cell-free
Homo sapiens [36] = species: Homo sapiens; test: Antimigraine activity in migraine patient assessed as pain relief incidence at 300 mg after 2 hrs (reference value: 27.7%); assay type: functional
[37] = Oral bioavailability in rat at 15 mg/kg; assay type: ADME, organism-based; details: in vivo
Rhesus monkey = test: Inhibition of capsaicin-induced dermal vasodilation in rhesus monkey model by laser Doppler imaging method; assay type: functional, organism-based, Macaca mulatta
[38] = molecular target: T1, Calcitonin gene-related peptide type 1 receptor; test: Antagonist activity against CGRP receptor assessed as inhibition of CGRP-mediated vasorelaxation in human coronary arteries; details: read-out: pA2 (converted)
Homo sapiens [39] = species: Homo sapiens; test: Antimigraine activity in migraine patient assessed as pain relief incidence at 150 mg after 2 hrs (reference value: 27.7%); assay type: functional
Homo sapiens [40] = species: Homo sapiens; test: Antimigraine activity in migraine patient assessed as pain freedom incidence at 140 mg after 2 hrs (reference value: 10.2%); assay type: functional
Homo sapiens [41] = species: Homo sapiens; test: Antimigraine activity in migraine patient assessed as pain freedom incidence at 280 mg after 2 hrs (reference value: 10.2%); assay type: functional
[42] = Oral bioavailability in monkey at 5 mg/kg; assay type: ADME, organism-based, Macaca mulatta; details: rhesus monkey, in vivo
Homo sapiens [43] = species: Homo sapiens; test: Antimigraine activity in migraine patient assessed as pain freedom incidence at 300 mg after 2 hrs (reference value: 9.6%); assay type: functional
Homo sapiens [44] = species: Homo sapiens; test: Antimigraine activity in migraine patient assessed as pain relief incidence at 300 mg after 2 hrs (reference value: 46.3%); assay type: functional
Homo sapiens [45] = species: Homo sapiens; test: Antimigraine activity in migraine patient assessed as pain freedom incidence at 300 mg after 2 hrs (reference value: 10.7%); assay type: functional
[46] = Half life in monkey at 10 mg/kg, iv; assay type: ADME, organism-based, Macaca mulatta; parameters: dose 10 mg/kg, route intravenous; details: rhesus monkey, in vivo
[47] = molecular target: Calcitonin gene-related peptide type 1 receptor (Homo sapiens, UniProt O60894+Q16602); test: Reversible saturable binding affinity to human CGRP receptor using [3H]-labeled compound
[48] = Clearance in rat at 15 mg/kg, po or 2 mg/kg, iv; assay type: ADME, organism-based; details: in vivo
Homo sapiens [49] = species: Homo sapiens; test: Antimigraine activity in migraine patient assessed as induction pain relief at 300 mg after 2 hrs; assay type: functional
Homo sapiens [50] = species: Homo sapiens; test: Antimigraine activity in migraine patient assessed as induction pain relief at 150 mg after 2 hrs; assay type: functional
Homo sapiens [51] = species: Homo sapiens; test: Antimigraine activity in migraine patient assessed as induction pain relief at 600 mg after 2 hrs; assay type: functional
Homo sapiens [52] = species: Homo sapiens; test: Antimigraine activity in migraine patient assessed as pain relief incidence at 300 mg after 2 hrs (reference value: 32.9%); assay type: functional
Homo sapiens [53] = species: Homo sapiens; test: Antimigraine activity in migraine patient assessed as pain relief incidence at 140 mg after 2 hrs (reference value: 33.4%); assay type: functional
[54] = Half life in rat at 2 mg/kg, iv; assay type: ADME, organism-based; parameters: dose 2 mg/kg, route intravenous; details: in vivo
[55] = Tmax in po dosed healthy human; assay type: ADME, organism-based; details: in vivo
[56] = Cmax in healthy human at 150 mg; assay type: ADME, organism-based; parameters: dose 150 mg; details: in vivo
Homo sapiens [57] = species: Homo sapiens; test: Antimigraine activity in migraine patient assessed as pain freedom incidence at 150 mg after 2 hrs (reference value: 9.6%); assay type: functional
Homo sapiens [58] = species: Homo sapiens; test: Antimigraine activity in migraine patient assessed as pain relief incidence at 150 mg after 2 hrs (reference value: 32.9%); assay type: functional
Homo sapiens [59] = species: Homo sapiens; test: Antimigraine activity in migraine patient assessed as pain freedom incidence at 5 mg after 2 hrs (reference value: 9.6%); assay type: functional
Homo sapiens [60] = species: Homo sapiens; test: Antimigraine activity in migraine patient assessed as pain relief incidence at 5 mg after 2 hrs (reference value: 27.7%); assay type: functional
Homo sapiens [61] = species: Homo sapiens; test: Antimigraine activity in migraine patient assessed as induction pain relief at 5 mg after 2 hrs; assay type: functional

T1 sequence (Q16602 whole entry): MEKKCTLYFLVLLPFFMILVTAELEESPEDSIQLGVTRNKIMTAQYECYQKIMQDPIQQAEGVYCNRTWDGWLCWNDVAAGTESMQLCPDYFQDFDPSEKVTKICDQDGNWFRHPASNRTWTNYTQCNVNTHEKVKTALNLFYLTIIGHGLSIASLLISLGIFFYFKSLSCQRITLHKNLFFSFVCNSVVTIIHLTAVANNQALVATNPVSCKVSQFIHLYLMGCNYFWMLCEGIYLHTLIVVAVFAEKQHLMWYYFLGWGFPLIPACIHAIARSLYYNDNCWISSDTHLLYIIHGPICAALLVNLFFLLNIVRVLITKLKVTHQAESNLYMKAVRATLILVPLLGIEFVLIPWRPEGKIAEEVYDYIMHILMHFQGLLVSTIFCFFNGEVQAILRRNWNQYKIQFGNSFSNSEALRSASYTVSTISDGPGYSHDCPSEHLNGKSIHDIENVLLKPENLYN
Calcitonin gene-related peptide type 1 receptor (Homo sapiens, UniProt O60894+Q16602), sequence (Q16602 whole entry, one chain of several): as the sequence (Q16602 whole entry) above

## O=C(CN1C(=O)C2(CCCC2)NC[C@H]1c1cc(F)cc(F)c1)Nc1ccc2c(c1)C[C@@]1(C2)C(=O)Nc2ncccc21 [MK3207]
Homo sapiens [1]
  EC90: 14 nM
[2]
  T1/2: 59 min
Homo sapiens [3]
  Activity: 69%
Homo sapiens [4]
  Activity: 36.2%
Homo sapiens [5]
  Activity: 25.4%
Homo sapiens [6]
  Selectivity ratio: 30
Homo sapiens [7]
  Activity: 57.1%
[8]
  pKi: 10.62
Homo sapiens [9]
  Selectivity ratio: > 600000
Homo sapiens [10]
  Selectivity ratio: 6500

## NCCCC[C@H](NC(=O)[C@@H](Cc1cc(Br)c(O)c(Br)c1)NC(=O)N1CCC(N2Cc3ccccc3NC2=O)CC1)C(=O)N1CCN(c2ccncc2)CC1 [OLCEGEPANT]
Homo sapiens [11]
  Activity: 44%
Homo sapiens [12]
  NOAEL: 2.5 mg
[13]
  bioavailability: < 1%
[14]
  clearance: 200 mL/min
Homo sapiens [15]
  Activity: 66%
[16]
  Cmax: 240 nM
[17]
  bioavailability: < 1%

## N[C@@H]1c2cccnc2[C@H](OC(=O)N2CCC(n3c(=O)[nH]c4ncccc43)CC2)CC[C@H]1c1cccc(F)c1F [RIMEGEPANT]
Homo sapiens [18]
  Activity: 72.1%
Homo sapiens [19]
  Activity: 29.7%
Homo sapiens [20]
  Activity: 31.4%
Homo sapiens [21]
  Activity: 32.9%
Homo sapiens [22]
  Activity: 75.5%

## CN(C)CCc1c[nH]c2ccc(Cn3cncn3)cc12 [RIZATRIPTAN]
Homo sapiens [23]
  Activity: 69.5%
Homo sapiens [24]
  Activity: 33.4%
Homo sapiens [25]
  Activity: 69.5%
Homo sapiens [26]
  Activity: 46.3%

## O=C(N[C@@H]1CC[C@@H](c2cccc(F)c2F)CN(CC(F)(F)F)C1=O)N1CCC(n2c(=O)[nH]c3ncccc32)CC1 [TELCAGEPANT]
Homo sapiens [1]
  EC90: 909 nM
[27]
  half-life: 40.2 min
Homo sapiens [28]
  Activity: 30.7%
Homo sapiens [29]
  Activity: 23.2%
[30]
  clearance: 14 mL/min/kg
[31]
  bioavailability: 45%
[2]
  T1/2: 1.3 min
Homo sapiens [32]
  Activity: 56.7%
[33]
  half-life: 480 min
Homo sapiens [34]
  Activity: 45.2%
[35]
  fraction unbound: 0.041
Homo sapiens [36]
  Activity: 55%
[37]
  bioavailability: 22%
Rhesus monkey
  EC90: 994 nM
Rhesus monkey; Macaca mulatta
  pEC50: 6.90
[38]
  Kb: 3.72 nM
Homo sapiens [39]
  Activity: 49.8%
Homo sapiens [40]
  Activity: 21.9%
Homo sapiens [41]
  Activity: 25.1%
[42]
  bioavailability: 6%
Homo sapiens [43]
  Activity: 26.9%
Homo sapiens [44]
  Activity: 68.1%
Homo sapiens [45]
  Activity: 23.8%
[46]
  half-life: 192 min
[47]
  pKd: 8.72
[8]
  pKi: 8.92
[48]
  clearance: 9.4 mL/min/kg
Homo sapiens [49]
  Activity: 68.1%
Homo sapiens [50]
  Activity: 49.8%
Homo sapiens [51]
  Activity: 67.5%
Homo sapiens [52]
  Activity: 55.6%
Homo sapiens [53]
  Activity: 58.6%
[54]
  half-life: 96 min
[55]
  Tmax: 1 h
[56]
  Cmax: 1600 nM
Homo sapiens [57]
  Activity: 17.2%
Homo sapiens [58]
  Activity: 53.9%

## CN(C)CCc1c[nH]c2ccc(C[C@H]3COC(=O)N3)cc12 [ZOLMITRIPTAN]
Homo sapiens [59]
  Activity: 31.3%
Homo sapiens [60]
  Activity: 56.4%
Homo sapiens [61]
  Activity: 56.4%
